Reference: ChEMBL document CHEMBL2057092, “The SAR analysis of TRPV1 agonists with the α-methylated B-region” (Bioorg Med Chem Lett, 2012)

Experiments:
[1] = molecular target: T1, Transient receptor potential cation channel subfamily V member 1 (Rattus norvegicus, UniProt O35433); experiment: Displacement of [3H]RTX from rat TRPV1 expressed in CHO cells; format: cell-based
[2] = molecular target: T1, Transient receptor potential cation channel subfamily V member 1; experiment: Agonist activity at rat TRPV1 expressed in CHO cells assessed as calcium uptake; format: functional, cell-based
Procedure, shortened: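 Functional agonism was read as 45Ca2+ uptake in CHO cells heterologously expressing rat TRPV1.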

[3] = molecular target: Transient receptor potential cation channel subfamily V member 1 (Rattus norvegicus) (UniProt O35433); experiment: Antagonist activity at rat TRPV1 expressed in CHO cells assessed as inhibition of calcium uptake at 30 uM; format: functional, cell-based
[4] = molecular target: Transient receptor potential cation channel subfamily V member 1 (Rattus norvegicus) (UniProt O35433); experiment: Agonist activity at rat TRPV1 expressed in CHO cells assessed as calcium uptake at 300 nM relative to capsaicin; format: functional, cell-based

Transient receptor potential cation channel subfamily V member 1 (Rattus norvegicus), sequence (O35433 whole entry): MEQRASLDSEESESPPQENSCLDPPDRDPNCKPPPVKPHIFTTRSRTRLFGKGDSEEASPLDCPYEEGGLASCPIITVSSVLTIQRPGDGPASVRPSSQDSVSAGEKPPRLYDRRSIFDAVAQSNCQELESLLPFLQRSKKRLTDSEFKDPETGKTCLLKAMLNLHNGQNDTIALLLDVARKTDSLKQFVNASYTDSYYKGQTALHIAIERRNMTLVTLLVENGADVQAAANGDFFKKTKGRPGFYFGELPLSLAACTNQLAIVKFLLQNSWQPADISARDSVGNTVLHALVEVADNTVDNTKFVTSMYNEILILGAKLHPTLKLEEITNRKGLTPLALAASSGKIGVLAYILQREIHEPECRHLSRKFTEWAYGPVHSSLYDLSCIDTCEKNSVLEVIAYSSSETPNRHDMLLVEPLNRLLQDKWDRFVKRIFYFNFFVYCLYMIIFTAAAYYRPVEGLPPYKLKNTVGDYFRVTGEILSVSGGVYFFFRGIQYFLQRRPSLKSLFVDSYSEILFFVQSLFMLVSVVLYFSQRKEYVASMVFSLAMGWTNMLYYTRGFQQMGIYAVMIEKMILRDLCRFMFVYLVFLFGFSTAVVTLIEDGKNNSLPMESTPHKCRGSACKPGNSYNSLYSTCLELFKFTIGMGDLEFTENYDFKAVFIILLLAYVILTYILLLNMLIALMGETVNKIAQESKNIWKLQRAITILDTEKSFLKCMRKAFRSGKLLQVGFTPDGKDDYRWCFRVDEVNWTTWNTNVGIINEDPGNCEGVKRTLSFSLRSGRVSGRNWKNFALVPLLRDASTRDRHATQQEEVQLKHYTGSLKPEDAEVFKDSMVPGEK
T1 sequence (O35433 whole entry): as above

Row | SMILES | Ki [1] | EC50 [2] | inhibition [3] | Activity [4]
1 | COc1cc(C(C)C(=O)NCCCc2ccc(C)c(C)c2)ccc1O (stereo unspecified) | 177 nM | 21.3 nM | – | –
2 | CCCCCCCCNC(=O)C(C)c1ccc(O)c(OC)c1 (stereo unspecified) | 744 nM | 130 nM | – | –
3 | CC(C(=O)NCc1ccc(C(C)(C)C)cc1)c1ccc(O)c(Cl)c1 (stereo unspecified) | 33.1 nM | – | 9% | 77%
4 | CC(C)(C)c1ccc(CNC(=O)Cc2ccc(O)c(F)c2)cc1 | 808 nM | 911 nM | 30% | –
5 | CC(C)(C)c1ccc(CNC(=O)Cc2ccc(OCCN)c(Cl)c2)cc1 | 2470 nM | – | 56% | 36%
6 | COc1cc(C(C)NC(=S)NCc2ccc(C(C)(C)C)cc2)ccc1OCCN (stereo unspecified) | 1430 nM | 5800 nM | – | –
7 | COc1cc(C(C)C(=O)NCc2ccc(C(C)(C)C)cc2)ccc1O (stereo unspecified) | 308 nM | 24 nM | 15% | –
8 | COc1cc(C/N=C(\S)NCc2ccc(C(C)(C)C)cc2)ccc1OCCN | 84 nM | 132 nM | – | –
9 | COc1cc(CC(=O)NCCCc2ccc(C)c(C)c2)ccc1OCCN [DAVASAICIN] | 930 nM | 589 nM | – | –
10 | CC(C)(C)c1ccc(CNC(=O)Cc2ccc(OCCN)c(F)c2)cc1 | 10100 nM | – | 18% | 63%
11 | CCCCCCCCC(=O)NCc1ccc(O)c(OC)c1 [NONIVAMIDE] | 1220 nM | 223 nM | – | –
12 | CCCCCCCC/C=C\CCCCCCCC(=O)NCc1ccc(O)c(OC)c1 [OLVANIL] | 142 nM | 202 nM | – | –
13 | CC(C(=O)NCc1ccc(C(C)(C)C)cc1)c1ccc(O)c(F)c1 (stereo unspecified) | 178 nM | 221 nM | 20% | –
14 | CCCCCCCCC(=O)NC(C)c1ccc(O)c(OC)c1 (stereo unspecified) | 4280 nM | 1580 nM | 44% | 72%
15 | CCCCCCCCCNC(=O)Cc1ccc(O)c(OC)c1 | 240 nM | 61 nM | – | –
16 | CCCCCCCCCC(=O)NCc1ccc(O)c(OC)c1 | 864 nM | 83 nM | – | –
17 | CCCCCCCC/C=C/CCCCCCCC(=O)NC(C)c1ccc(O)c(OC)c1 (stereo unspecified) | 226 nM | 678 nM | – | –
18 | COc1cc(CC(=O)NCc2ccc(C(C)(C)C)cc2)ccc1OCCN | 1230 nM | 358 nM | 12% | –
19 | CC(C(=O)NCc1ccc(C(C)(C)C)cc1)c1ccc(OCCN)c(F)c1 (stereo unspecified) | 2160 nM | – | – | 91%
20 | COc1cc(CC(=O)NCCCc2ccc(C)c(C)c2)ccc1O | 354 nM | 41 nM | – | –
21 | CC(C)(C)c1ccc(CNC(=O)Cc2ccc(O)c(Cl)c2)cc1 | 132 nM | 206 nM | – | –
22 | COc1cc(CNC(=S)NCc2ccc(C(C)(C)C)cc2)ccc1O | – | 2.6 nM | – | –
23 | COc1cc(C(C)C(=O)NCCCc2ccc(C)c(C)c2)ccc1OCCN (stereo unspecified) | 518 nM | 404 nM | – | –
24 | CC(C(=O)NCc1ccc(C(C)(C)C)cc1)c1ccc(OCCN)c(Cl)c1 (stereo unspecified) | 380 nM | – | 38% | 75%
25 | COc1cc(C(C)NC(=S)NCc2ccc(C(C)(C)C)cc2)ccc1O (stereo unspecified) | 194 nM | 380 nM | 35% | 70%
26 | CCCCCCCCNC(=O)Cc1ccc(O)c(OC)c1 | 848 nM | 77 nM | – | –
27 | COc1cc(C(C)C(=O)NCc2ccc(C(C)(C)C)cc2)ccc1OCCN (stereo unspecified) | 504 nM | 238 nM | 16% | –
28 | CCCCCCCCCC(=O)NC(C)c1ccc(O)c(OC)c1 (stereo unspecified) | 3300 nM | 1250 nM | 28% | –
29 | CCCCCCCCCNC(=O)C(C)c1ccc(O)c(OC)c1 (stereo unspecified) | 159 nM | 26.3 nM | – | –
